This passage reports IC50 results from ChEMBL document CHEMBL1152716, “Stereoselective synthesis of bioactive isosteviol derivatives as alpha-glucosidase inhibitors” (Bioorg Med Chem, 2009).

By IC50 is commonly meant the concentration that gives 50% inhibition. A lower IC50 goes with higher potency.

The test can be described thus: Inhibition of yeast alpha glucosidase after 30 mins. On the set-up: species or system Saccharomyces cerevisiae. The procedure, abridged:
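Baker's yeast α-glucosidase (0.04 U/mL) preincubated 30 min with inhibitor in 0.067 M K2HPO4/KH2PO4 buffer, pH 6.8, at 37 °C; inhibitor and substrate dissolved in DMSO, final DMSO 10%. Reaction started with 0.5 mM substrate, run 5 min at 37 °C, quenched with 0.1 M Na2CO3 (pH 9.8). Absorbance at 405 nm read immediately as hydrolysis rate; triplicate.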
`CC(C)OC(=O)[C@]1(C)CCC[C@@]2(C)[C@@H]3CC[C@@]4(C)C[C@]3(CC[C@@H]21)[C@H](CO)[C@H]4O` returned an IC50 of 97.2 µM. Take `CCOC(=O)[C@]1(C)CCC[C@@]2(C)[C@@H]3CC[C@@]4(C)C[C@]3(CC[C@@H]21)[C@H](COC(=O)c1ccccc1)[C@H]4O`: the midpoint of inhibition, the IC50, lay at 112 µM.

The molecule `C=CCOC(=O)[C@]1(C)CCC[C@@]2(C)[C@@H]3CC[C@@]4(C)C[C@]3(CC[C@@H]21)[C@H](CO)[C@H]4O` returned an IC50 of 143 µM. In the case of `C[C@@]12CC[C@@H]3[C@@](CC[C@H]4[C@@]3(C)CCC[C@@]4(C)C(=O)O)(C[C@@H]1N)C2` it was above 200 µM; in that of `COC(=O)[C@]1(C)CCC[C@@]2(C)[C@@H]3CC[C@@]4(C)C[C@]3(CC[C@@H]21)[C@H](CO)[C@H]4O`, 96.5 µM; in that of `CCOC(=O)[C@]1(C)CCC[C@@]2(C)[C@@H]3CC[C@@]4(C)C[C@]3(CC[C@@H]21)[C@H](COC(C)=O)[C@H]4O`, 132 µM. Next, `C[C@]12CC[C@@H]3[C@](CC[C@H]4[C@@]3(C)CCC[C@@]4(C)C(=O)O)(C1)c1c2[nH]c2ccccc12`: 83.2 µM; `CCOC(=O)[C@]1(C)CCC[C@@]2(C)[C@@H]3CC[C@@]4(C)C[C@]3(CC[C@@H]21)C/C4=N\O`: 88.9 µM.

`CCOC(=O)[C@]1(C)CCC[C@@]2(C)[C@@H]3CC[C@@]4(C)C[C@]3(CC[C@@H]21)[C@H](CO)C4=O` displayed an IC50 of 143 µM.

`C[C@]12CC[C@H]3[C@]4(C)CCC[C@@](C)(C(=O)OCc5ccccc5)[C@H]4CC[C@@]3(C1)[C@H](CO)[C@H]2O` came in with an IC50 above 200 µM. Next, `CC(C)COC(=O)[C@]1(C)CCC[C@@]2(C)[C@@H]3CC[C@@]4(C)C[C@]3(CC[C@@H]21)[C@H](CO)[C@H]4O`: 102 µM; `CC(C)CCOC(=O)[C@]1(C)CCC[C@@]2(C)[C@@H]3CC[C@@]4(C)C[C@]3(CC[C@@H]21)[C@H](CO)[C@H]4O`: 116 µM. Next, `C[C@]12CC[C@H]3[C@]4(C)CCC[C@@](C)(C(=O)OCCO)[C@H]4CC[C@@]3(C1)[C@H](CO)[C@H]2O`: above 200 µM; `CCOC(=O)[C@]1(C)CCC[C@@]2(C)[C@@H]3CC[C@@]4(C)C[C@]3(CC[C@@H]21)[C@H](COC(=O)c1ccccc1)C4=O`: above 200 µM; `C[C@@]12CC[C@@H]3[C@@](CC[C@H]4[C@@]3(C)CCC[C@@]4(C)C(=O)O)(CC(=O)N1)C2` [ISOSTEVIOL LACTAM]: 81.6 µM. Turning to `C=CC(=O)O[C@@H]1C[C@]23CC[C@H]4[C@@](C)(CCC[C@@]4(C)C(=O)OCC)[C@@H]2CC[C@@]1(C)C3`, the IC50 is above 200 µM. The molecule `C[C@@]12CC[C@@H]3[C@@](CC[C@H]4[C@@]3(C)CCC[C@@]4(C)C(=O)O)(C/C1=N/O)C2` had an IC50 of 92.1 µM. Next, `CCOC(=O)[C@]1(C)CCC[C@@]2(C)[C@@H]3CC[C@@]4(C)C[C@]3(CC[C@@H]21)CC(=O)N4`: 72.4 µM. The molecule `C=C1C(=O)[C@@]2(C)CC[C@@H]3[C@]1(CC[C@H]1[C@@]3(C)CCC[C@@]1(C)C(=O)OCC)C2` registered an IC50 above 200 µM. Take `CCOC(=O)[C@]1(C)CCC[C@@]2(C)[C@@H]3CC[C@@]4(C)C[C@]3(CC[C@@H]21)C[C@@H]4N`: the IC50 was 91.2 µM. `C[C@@]12CC[C@@H]3[C@@](CC[C@H]4[C@@]3(C)CCC[C@@]4(C)C(=O)O)(CC(=O)O1)C2` came in with an IC50 of 139 µM. Next, `C[C@]12CC[C@H]3[C@]4(C)CCC[C@@](C)(C(=O)O)[C@H]4CC[C@@]3(C1)[C@H](CO)[C@H]2O`: 149 µM; `CCOC(=O)[C@]1(C)CCC[C@@]2(C)[C@@H]3CC[C@@]4(C)C[C@]3(CC[C@@H]21)C[C@H]4O`: 132 µM; `CCOC(=O)[C@]1(C)CCC[C@@]2(C)[C@@H]3CC[C@@]4(C)C[C@]3(CC[C@@H]21)c1c4[nH]c2ccccc12`: 68.2 µM. Consider `CCN[C@H]1C[C@]23CC[C@H]4[C@@](C)(CCC[C@@]4(C)C(=O)OCC)[C@@H]2CC[C@@]1(C)C3`, for which the IC50 was determined as 114 µM. Next, `CCOC(=O)[C@]1(C)CCC[C@@]2(C)[C@@H]3CC[C@@]4(C)C[C@]3(CC[C@@H]21)[C@H](COC(C)=O)C4=O`: above 200 µM; `CC(C)(C)OC(=O)[C@]1(C)CCC[C@@]2(C)[C@@H]3CC[C@@]4(C)C[C@]3(CC[C@@H]21)[C@H](CO)[C@H]4O`: 114 µM; `CCCOC(=O)[C@]1(C)CCC[C@@]2(C)[C@@H]3CC[C@@]4(C)C[C@]3(CC[C@@H]21)[C@H](CO)[C@H]4O`: 85.4 µM. Next, `C[C@@]12CC[C@@H]3[C@@](CC[C@H]4[C@@]3(C)CCC[C@@]4(C)C(=O)O)(CC1=O)C2` [ISOSTEVIOL]: above 200 µM. In the case of `CCOC(=O)[C@]1(C)CCC[C@@]2(C)[C@@H]3CC[C@@]4(C)C[C@]3(CC[C@@H]21)CC(=O)O4`, half-maximal inhibition (IC50) required 118 µM. Consider `CCCCOC(=O)[C@]1(C)CCC[C@@]2(C)[C@@H]3CC[C@@]4(C)C[C@]3(CC[C@@H]21)[C@H](CO)[C@H]4O`, for which 87.2 µM corresponded to half-maximal inhibition (IC50). Next, `CCOC(=O)[C@]1(C)CCC[C@@]2(C)[C@@H]3CC[C@@]4(C)C[C@]3(CC[C@@H]21)CC4=O`: above 200 µM; `CCOC(=O)[C@]1(C)CCC[C@@]2(C)[C@@H]3CC[C@@]4(C)C[C@]3(CC[C@@H]21)[C@H](CO)[C@H]4O`: 86.2 µM; `C[C@@]12CC[C@@H]3[C@@](CC[C@H]4[C@@]3(C)CCC[C@@]4(C)C(=O)O)(C[C@H]1O)C2`: 156 µM.
